Compounds with a hit are over-represented: about 1.8% of the library has one in this group of screens.
STAT3 act: IL-6 driven STAT3 reporter potentiators, primary screen, U3A cells, luciferase, luminescence, MLSCN library. IL-6 STAT3-luciferase reporter; 100% = signal with IL-6 EC80 alone. activation (% of control), % at 5.6 µM. actives 0.91% (n = 190,000). AID 871, 2007;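 active means activation above the screen-wide mean of compound activation plus 3 SD, cut at about 130% in these data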;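 further: 0% = background luminescence of wells with medium and substrate only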
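System – human U3A cells carrying STAT3-luciferase construct · Probe or stimulus – Interleukin-6, 33 ng/mL · Schedule – compound 1 h, then IL-6 6 h at 37 °C · Signal – luminescence from STAT3-driven luciferase reporter · Evaluation – percent of IL-6-only median luminescence · Benchmarks – IL-6-only high control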
C8 TRAIL sens: viability loss with TRAIL in NB7+C8 cells, primary screen, TRAIL sensitizer project, cell-based, ATPlite luminescence; inhibition (viability loss, TRAIL sensitization), % at 10 µM; actives 1% (n = 360,000); AID 624354, 2012;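 active means compounds causing at least 50% loss of cell viability in the single-dose screen, relative to plate controls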
STAT1 blocker: STAT1 signaling inhibitors, primary screen, cell-based, HTS, luciferase reporter | NIH 3T3 STAT1-luciferase reporter, IFN-gamma, luminescence | inhibition, % at 5.5 µM | actives 0.35% (n = 200,000) | AID 920, 2007;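 active means inhibition above a set limit, the mean inhibition across all tested compounds plus 3 SD, cut at about 34% in these data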;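 further: 0% = IFN-gamma with DMSO and 100% = IFN-gamma with 300 µM nifuroxazide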
STAT3 inh: IL-6 driven STAT3 reporter inhibitors, primary screen, U3A cells, luciferase, luminescence, MLSCN library; IL-6 STAT3-luciferase reporter; host cell line lacks STAT1; inhibition, % at 5.5 µM; actives 0.89% (n = 190,000); AID 862, 2007;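 active means inhibition above the mean inhibition across all screened compounds plus 3 SD, cut at about 44% in these data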;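 further: 0% = DMSO only wells and 100% = 100 µM nifuroxazide control wells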
PPC-1+TRAIL kill: compounds killing PPC-1 cancer cells with TRAIL present, primary screen, TRAIL potentiator project, ATPLite luminescence, uHTS | PPC-1 cells + TRAIL, ATPLite viability luminescence | actives 0.41% (n = 220,000) | cell killing (% activity), % at 4 µM or 5 µM;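 active means cell killing above 50% in the first pass at 4 µM, then a duplicate retest at 5 µM averaging 50% or more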;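 further: plate controls were cells with TRAIL plus DMSO for no effect and medium-only wells lacking cells for full effect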
* = called active by the depositor; . = no result shown.

SMILES	STAT3 act	C8 TRAIL sens	STAT1 blocker	STAT3 inh	PPC-1+TRAIL kill
Cc1cc(C(=O)COC(=O)c2ccc[nH]c2=O)c(C)n1-c1ccc(F)cc1	85	52*	-10	20	45
COc1ccc2nc(C)cc(Nc3ccc(N4CCN(C)CC4)cc3)c2c1	.	49*	.	.	.
CCN1CCN(Cc2ccc(NC(=O)c3ccc(C)c(NC(=O)c4cncc(-c5cccs5)c4)c3)cc2C(F)(F)F)CC1	.	70*	.	.	.
CCN(CC)C(=O)[C@H]1CC(CC(=O)NCCCn2ccnc2)C(=O)N2CCc3c([nH]c4ccccc34)[C@]12C (stereo not given in full)	.	-21	.	.	.
COc1cc(OC)nc(Nc2nc(C(N)Cc3ccc(C(F)(F)F)cc3)cs2)n1 (stereo not given)	.	80*	.	.	.
CCc1nc2ccc(C(=O)N(C)C(C)C)cn2c1N(CC)Cc1cccc(Br)c1	.	17	.	.	.
CCc1ccc(/C=N/NC(=O)c2c[nH]c3ccccc23)s1	106	55*	-60	-7	19
COc1ccc(S(=O)(=O)N2CCN(Cc3c[nH]c4ccccc34)CC2)cc1	121	-8	-3	-15	11
CCN(CC)c1ccc(/C=N/NC(=O)c2ccco2)cc1	81	52*	-73	25	30
CCN1CC(C)(C)N(C(=O)c2ccccc2)CC1(C)C	.	-6	.	.	.
CSc1ncccc1C(=O)OCC(=O)c1cc(C)n(CC2CCCO2)c1C (stereo not given)	.	48*	.	.	32
COc1ccc(-c2ccc(SCC(=O)Nc3nccs3)nn2)cc1OC	135*	-1	-9	-42	34
O=C(N/N=C/c1ccco1)c1ccc(NC(=O)c2ccc(Cl)cc2)cc1	.	5	.	.	.
CCN(CC)CCN1C(=O)/C(=C\c2ccc(Cl)c([N+](=O)[O-])c2)SC1=Nc1ccc(OC)cc1	.	89*	.	.	.
COCc1cc(Sc2ccc(Br)cc2)nc(-c2ccccc2)n1	104	16	7	-5	6
O=C(NCCc1c[nH]c2ccccc12)c1cnc2sccn2c1=O	135*	16	-30	-31	13
COc1ccc(/C=C/C(=O)OCC(=O)NC2CCCC2)cc1OC	.	-13	.	.	.
O=C(Nc1ccc2ccccc2n1)Nc1ccccc1F	.	10	.	.	.
CC1CCCCN1C(=O)CSc1nnc(-c2cccnc2)o1 (stereo not given)	.	12	.	.	.
Cc1cc(C)c2oc(C(=O)NC3CCS(=O)(=O)C3)cc(=O)c2c1 (stereo not given)	.	-3	.	.	.
C#CCNCCS(=O)(=O)N(Cc1ccc(Br)cc1)[C@@H](C)C(=O)O	.	-26	.	.	.
O=C(Nc1ncnc2c1C(c1ccccc1)c1c(ccc3ccccc13)O2)c1ccccc1 (stereo not given)	.	59*	.	.	.
CSc1nc(N(C)CCO)c2sc3nc(-c4ccco4)c4c(c3c2n1)CCC4	113	-2	2	-16	6
CN(C)c1ccc(C(O)c2cc3ccccc3s2)cc1 (stereo not given)	.	23	.	.	.
Oc1ccccc1N=Cc1sc2ccccc2c1Cl	135*	-4	11	-48	7
SMILES	STAT3 act	C8 TRAIL sens	STAT1 blocker	STAT3 inh	PPC-1+TRAIL kill
CCCCc1nc2cc(C(=O)N3CCCC(OCCC)C3)ccc2o1 (stereo not given)	.	-6	.	.	.
O=C(NCc1ccccn1)c1cccc(S(=O)(=O)N2CCc3ccccc32)c1	.	-17	.	.	.
CCOc1ccc(NC(=O)Nc2cccs2)cc1	92	51*	-25	16	46
COc1cccc(C(=O)N2CCC[C@H]2C(=O)N2CCC[C@H]2C(=O)NCc2ccccn2)c1	.	0	.	.	.
CCCCN1CC(COCc2ccccc2)Oc2cccc(Oc3ccc(C)cc3)c2S1(=O)=O (stereo not given)	.	6	.	.	.
C=C(C)[C@@H]1C2=CC(C(=O)OC)=C(C[C@H](C(=C)C)[C@H]3O[C@H]3C3=C[C@H]1OC3=O)O2	.	77*	.	.	.
CC(C)COC(=O)N(C)C[C@@H]1OCc2cnnn2CCCC(=O)N([C@H](C)CO)C[C@H]1C	.	-20	.	.	.
CC1=NNC(=O)/C1=C\c1cn(-c2ccccc2)nc1-c1ccc(Cl)cc1	55	87*	-22	61*	2
O=S1(=O)CCOC[C@H](Cc2ccccc2)N1Cc1cccc(C(F)(F)F)c1	.	8	.	.	.
C=CCOC(=O)c1[nH]c2c(c1C)C(=O)CC(c1cc(OC)c(OC)c(OC)c1)C2 (stereo not given)	63	28	42*	46*	5
COc1ccc(-c2cc(C(=O)OCC(=O)Nc3ccc4c(c3)OCO4)c3ccccc3n2)cc1	91	56*	4	9	31
Cc1cccc(C2c3[nH]c4ccccc4c3CCN2C(=O)c2ocnc2C)n1 (stereo not given)	125	-3	11	-27	14
O=[N+]([O-])c1ccc(N=Nc2ccc(O)c3ccccc23)cc1	.	63*	.	.	.
COc1ccc(Nc2nc(-c3ccccc3)nc3ccccc23)cc1S(=O)(=O)N1CCOCC1	.	48*	.	.	23
COc1ccc(C(C[N+](=O)[O-])C2(c3ccc(OC)c(OC)c3)C(=O)c3ccccc3C2=O)cc1 (stereo not given)	101	53*	1	-3	43
COc1cccc(-c2oc3c(c2C(=O)OCCN2CCCCC2)C(O)CCC3)c1 (stereo not given)	.	-5	.	.	.
C/C(=N\Nc1nc2ccccc2nc1C)c1ccccc1O	.	-6	.	.	22
Cn1c(COc2ccc(Br)cc2)nnc1SC1CCc2ccccc2C1=O (stereo not given)	133*	-11	3	-42	3
CCC(=O)N1CCCc2cc(S(=O)(=O)N3CCN(c4ncccn4)CC3)ccc21	93	19	2	17	10
Cc1ccc(-c2nnc(-c3ccc4c(c3)OCO4)o2)cc1	91	49	-34	18	55*
O=C1CN(C(=O)Cn2ncc(Cl)c(Cl)c2=O)c2ccccc2N1	94	94*	7	10	38
CC(=O)N1CCc2c(sc(NC(=O)c3ccc([N+](=O)[O-])o3)c2C(N)=O)C1	.	62*	.	.	.
Cc1cc(NC(=O)CSc2ccnc(=O)[nH]2)no1	.	8	.	.	.
COc1cccc(-c2nc(N3CCC(C)CC3)c3ccccc3n2)c1O	122	-6	3	-21	12
COc1ccc2c(c1)C(=O)O[C@@H](c1ccccc1)C[C@@H](O)C(=O)CC2	.	33	.	.	.
Cc1ccc(C(=O)COC(=O)c2cc(=O)[nH]c3ccccc23)cc1	109	34	-20	-4	19
COc1cc(/C=C2\COC/C(=C\c3cc(OC)c(OC)c(OC)c3)C2=O)cc(OC)c1OC	.	72*	.	.	41
CC(/C=C/c1ccccc1)=N/NC(=O)c1cc([N+](=O)[O-])cc([N+](=O)[O-])c1	98	52*	8	1	27
CSc1ccc(C2c3[nH]c4ccccc4c3CCN2C(=O)c2cc(C)n(C)n2)cc1 (stereo not given)	148*	.	-35	-47	10

Source: PubChem BioAssay (several laboratories)
